High-throughput results as filed in PubChem.
Shown are actives, neighbours in structure and some others; about 1.3% of the full set was active somewhere.
Tn6 DDE FP: inhibitors of Tn6 peptide binding to human fibrin DD(E); P02675; Fibrin DD(E) TRITC-Tn6 fluorescence polarization displacement; inhibition, % at 8.3 µM; 0.21% of 370,000 active;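 active means inhibition above a per-campaign cutoff: mean of compounds within control limits plus 3 SD, cut at about 15% in these data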;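 further: 0% = median of all compound wells on the plate and 100% = blocking peptide control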
DDE Tn7 FP inh: disrupts Tn7 cyclic peptide binding to fibrin D-Dimer-E complex; inhibition, % at 8.3 µM; 0.13% of 370,000 active; FP displacement of FITC-Tn7 peptide from fibrin DD(E); 0% = median of compound wells per plate; P02675; AID 720508;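 active means inhibition above the mean of compounds falling within the control limits plus 3 SD of them, cut at about 14% in these data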;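 further: 0% = plate median of compound wells and 100% = 10 µM Aha-Tn7 peptide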
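Assay system: Human fibrin DD(E) protein | Medium: Tris buffer with calcium and detergent, pH 7.8 | Reagent: 0.1 µM fluorescent Tn7 | Compound dosing: Single point at 8.3 µM | Times: 10 min preincubation, 3 h with tracer, room temperature | Detection: Fluorescence polarization of the labelled Tn7 tracer | Controls: Aha-Tn7 high control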
NRP1-CendR mod: modulators of CendR peptide binding to human neuropilin-1 | O14786 | FAM-RPARPAR peptide binding to NRP-1, fluorescence polarization | inhibition, % at 25 µM | 0.85% of 360,000 active;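 active means inhibition or corrected inhibition above about 18%, plus a signal ratio from 0.5 to 1.5, limit read from the data, passing the limit was not always enough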
Target sequence (O14786 whole entry, looked up): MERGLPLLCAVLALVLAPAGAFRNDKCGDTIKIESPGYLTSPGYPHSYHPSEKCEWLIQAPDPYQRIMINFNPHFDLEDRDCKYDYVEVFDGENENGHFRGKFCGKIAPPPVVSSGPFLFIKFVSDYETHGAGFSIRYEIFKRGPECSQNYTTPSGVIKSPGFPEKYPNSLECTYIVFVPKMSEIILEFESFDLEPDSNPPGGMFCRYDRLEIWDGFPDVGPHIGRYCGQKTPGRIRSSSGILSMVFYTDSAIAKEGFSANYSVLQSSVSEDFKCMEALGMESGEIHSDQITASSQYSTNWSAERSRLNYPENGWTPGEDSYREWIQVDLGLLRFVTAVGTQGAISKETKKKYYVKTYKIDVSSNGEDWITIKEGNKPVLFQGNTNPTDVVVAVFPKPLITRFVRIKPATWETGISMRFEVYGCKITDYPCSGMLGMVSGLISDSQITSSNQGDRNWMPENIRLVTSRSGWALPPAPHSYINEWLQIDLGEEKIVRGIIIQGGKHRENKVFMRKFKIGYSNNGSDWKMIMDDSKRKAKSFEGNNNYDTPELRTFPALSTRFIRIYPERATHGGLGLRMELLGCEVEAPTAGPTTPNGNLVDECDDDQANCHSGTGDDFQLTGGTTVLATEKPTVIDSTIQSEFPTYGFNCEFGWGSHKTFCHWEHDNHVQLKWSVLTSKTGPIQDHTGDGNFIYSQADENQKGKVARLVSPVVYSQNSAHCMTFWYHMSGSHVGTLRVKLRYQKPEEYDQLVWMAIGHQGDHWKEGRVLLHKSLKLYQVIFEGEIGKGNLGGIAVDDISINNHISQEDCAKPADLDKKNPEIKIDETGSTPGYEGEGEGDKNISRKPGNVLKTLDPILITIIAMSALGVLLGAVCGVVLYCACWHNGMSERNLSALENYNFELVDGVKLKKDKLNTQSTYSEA
aDG glyco act: alpha-DG glycosylation activation; AID 624168; activation, % at 10 µM; 0.22% of 360,000 active; Pro5-aDG cells, alpha-DG glycosylation AlphaScreen (IIH6); 0% Pro5, 100% B10-LARGE cell signal;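 active means activation of at least 8% versus controls, or a plate z-score of at least 8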;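 further: Pro5 are CHO cells carrying HIG-tagged alpha-DG that lacks glycosylation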
An asterisk follows results filed as active; · = no result shown; ! = not active in a repeat.

SMILES | Tn6 DDE FP | DDE Tn7 FP inh | NRP1-CendR mod | aDG glyco act
Cc1ccc(S(=O)(=O)CC(=O)NCc2ccccc2)cc1 | -1 | 3 | -6 | 0
OCCC1CCCCN1CC(O)COCc1ccc(Cl)cc1 (configuration not stated) | 9 | 1 | 21* | 0
CC(C)(C)n1nnnc1C(c1ccccc1)N1CCN(c2ncccc2C(F)(F)F)CC1 (configuration not stated) | 7 | 10 | 3 | 0
Cc1cc(NC(=O)Cc2cn(C)c3ccccc23)ccc1Oc1cccnc1 | -5 | 3 | · | ·
COC(=O)CC#C[C@H](C)[C@@H](NS(=O)(=O)c1ccc(C)cc1)C1CCCCC1 | -5 | 5 | · | ·
Cc1nc(SCC(=O)NCCc2ccccc2)n[nH]1 | 1 | 5 | 7 | 0
COc1ccc(NC(=O)COC(=O)Cn2cnc3ccccc32)cc1 | 5 | -1 | -4 | 0
C=CCn1c(SCc2ccc(Cl)cc2)nc2c1c(=O)[nH]c(=O)n2C | -4 | -1 | 26* | 0
CN(C)c1ccc(N2[C@@H](CC(=O)O)c3cc(C(F)(F)F)ccc3S2(=O)=O)cc1 | -1 | 0 | 25* | 0
CC(=O)Nc1ccc(SC[C@H](Cc2ccccc2)N2CCN(CCc3ccccc3)CCC2=O)cc1 | -3 | 2 | 25* | 0
CCCCCCCCN1[C@@H](CC(=O)O)c2ccc(C(F)(F)F)cc2S1(=O)=O | -5 | -2 | 28* | 0
O=C(N/N=C/c1ccc([N+](=O)[O-])s1)c1ccccc1Br | 2 | -4 | 0 | 5.6*
CCOC(=O)C(=CNc1ccc(N2CCCCC2)c(S(=O)(=O)Nc2ccccc2OC)c1)C(=O)OCC | -4 | 7 | 36* | 0
Cc1ccc(-c2cc(C(=O)N/N=C/c3cccnc3)c3ccccc3n2)cc1C | -8 | 0 | 26* | 0
C[C@@H]1COc2cc(NCCCN3CCOCC3)ccc2S(=O)(=O)N1 | 2 | 2 | · | ·
CCOC(=O)N1CCN(C(=O)C[C@@H]2C[C@@]3(C(=O)OCC)CCCC=C3N(Cc3ccccc3)C2=O)CC1 | -7 | -2 | 36* | 0
CC(COc1ccccc1)CN1CCC(C(O)(c2ccccc2)c2ccccc2)CC1 (configuration not stated) | 5 | 4 | · | ·
COc1ccc(N2CCN(CCCNC(=O)Cn3c(=O)c4cccn4c4cccnc43)CC2)c(OC)c1 | -5 | 2 | · | ·
COc1ccc([N+](=O)[O-])cc1NC(=O)CCNC(=O)Cn1ccc2ccccc2c1=O | 4 | -2 | 30* | 0
CC(=O)NCCNc1nc(NC(C)C)nc2ccsc12 | -3 | 2 | 26* | 0
Cc1nc2nc(CSc3nnc(C)s3)cc(=O)n2[nH]1 | 2 | -3 | 24*! | 0
COc1ccccc1C(=O)NCCCNC(=O)c1cccnc1 | -2 | -3 | 33* | 0
COc1ccc(/C(C#N)=C/c2cccnc2)cc1 | -1 | -9 | 19* | 0
CCN(CC)C(=O)[C@H]1C[C@@H]2[C@H](C[C@@H](c3ccccc3)[C@H]1C)N(c1ccc(F)cc1)C(=O)N2CCCOc1ccccc1 | 8 | -7 | · | ·
Cc1ccc(/C=C/C(=O)Nc2ccc(S(N)(=O)=O)cc2)o1 | -6 | 3 | -12 | 0
SMILES | Tn6 DDE FP | DDE Tn7 FP inh | NRP1-CendR mod | aDG glyco act
Fc1ccccc1N1CCN(c2cnc3ccccc3n2)CC1 | 0 | 1 | 24* | 0
CCCCc1nnn2c1C1c3cc(Br)ccc3CCN1C(=O)C2 (configuration not stated) | -1 | 1 | · | ·
O=S(=O)(Nc1cccc(Cl)c1)c1cccc(-n2cnnn2)c1 | 7 | -8 | 20* | 0
CC(C)NC(=O)N(C)C[C@H]1Oc2ccc(NC(=O)Nc3ccc4c(c3)OCO4)cc2C(=O)N([C@H](C)CO)C[C@@H]1C | -5 | -3 | 29* | 0
Cc1oc(-c2ccc(Cl)cc2)cc1C(=O)O | -2 | -4 | 44* | 0
N/C(Cc1ccc(Cl)c(Cl)c1)=N\OC(=O)c1cccs1 | 0 | -7 | 7 | 0
O=C(COC(=O)c1cccc(Cl)c1)NCc1ccccc1 | -3 | -5 | 9 | 0
CCNc1ncnc2c1cnn2C1CCCO1 (configuration not stated) | -4 | -1 | 6 | 0
Cc1cccc(N2C(=O)C(Cl)=C(Nc3c(C)n(C)n(-c4ccccc4)c3=O)C2=O)c1C | -5 | 5 | 26* | 0
CCCCCCC(=O)NC1CCCCN(C)C1=O (configuration not stated) | 6 | 2 | · | ·
O=C(CSc1nnc(CNc2ccc(Cl)cc2)n1Cc1ccccc1)NCc1ccco1 | 1 | -1 | -1 | 0
CCNc1c([N+](=O)[O-])ncn1C | 4 | 0 | 32* | 0
COc1cccc(C(=O)Nc2ccccc2F)c1 | 0 | -5 | 6 | 0
CN1CCC(N(C)C(=O)c2ccc(Cl)c(S(=O)(=O)N(C)c3ccc(Cl)cc3)c2)CC1 | 4 | 1 | 33* | 0
CC(CCN1CCC(C(O)(c2ccccc2)c2ccccc2)CC1)Oc1ccc(C#N)c(F)c1 (configuration not stated) | 0 | -5 | · | ·
NC(=O)C1CCN(C(=O)C2CCC(=O)N(CC3CCCCC3)C2)CC1 (configuration not stated) | 3 | 0 | 18* | 0
C#CCOc1nc(C)cc(C)c1S(=O)(=O)c1ccccc1C | 3 | 8 | 35* | 0
COc1ccc(OC)c(NC(=O)CCNC(=O)Cn2ccc3ccccc3c2=O)c1 | 4 | -1 | 8 | 0
C/C(=N\NC(=O)c1cc(O)ccc1O)c1cccc(NC(=O)c2cccc(Cl)c2)c1 | -10 | -5 | 23* | 0
Cc1cccc(C)c1OCc1nnc(SCC(=O)Nc2nccs2)o1 | -6 | 3 | -6 | 0
O=S(=O)(Nc1cccc(-n2cnnn2)c1)c1ccc(Cl)cc1 | 12 | 11 | 10 | 0
Cc1ccc(C)c(S(=O)(=O)Nc2ccc(O)c3ccccc23)c1 | -3 | 1 | -4 | 4.3*
COc1ccc(OCCCC(=O)N2CCCc3ccccc32)cc1 | -9 | -3 | 7 | 0
COc1ccc(Cl)cc1Cn1c(C)c(C(=O)NCc2cccc([N+](=O)[O-])c2)sc1=O | -3 | 5 | -6 | 1
